Measurements of several laboratories.
Each line is one published result; the experiments were not run side by side.
Target: Sodium-dependent serotonin transporter (SLC6A4, Homo sapiens, UniProt P31645)

| read-out | method | notes | quantity | result | SMILES |
| --- | --- | --- | --- | --- | --- |
| transporter uptake | – | – | IC50 | 39.8 µM | CCn1c(-c2nc3cc(C(=O)N4CCC[C@@H](N)C4)cc(OC)c3n2C)cc2cccnc21 |
| ligand displacement | radioligand | – | Ki | 0.062 µM | CNc1nc2cc(OCCCCN3CCC(c4cccc(Cl)c4Cl)CC3)ccc2s1 |
| cell-free assay | radioligand | – | Ki | > 10 µM | CCN(CC)c1ccc(C2Nc3ccc(C(=O)c4ccccc4)cc3NC3=C2C(=O)CC(C)(C)C3)cc1 (stereo not shown) |
| ligand displacement | radioligand | – | Ki | 0.48 µM | Cc1ccc2cccc(N3CCN(CCCCOc4ccc5sc(C(C)C)nc5c4)CC3)c2n1 |
| ligand displacement | radioligand | cell membranes | Ki | > 10 µM | CCCOC(=O)[C@@]12C[C@@H]1[C@@H](n1cnc3c(NC)nc(C#Cc4ccc(Cl)s4)nc31)[C@H](O)[C@@H]2O |
| transporter uptake | – | – | IC50 | 20 µM | CCn1c(-c2nc3ccc(C(=O)N4CCCC(N)C4)cc3n2C)cc2ccccc21 (stereo not shown) |
| ligand displacement | radioligand | – | Ki | 0.33 µM | CC(C)c1nc2cc(OCCCCN3CCN(c4cccc5c4OCCO5)CC3)ccc2s1 |
| ligand displacement | radioligand | cell membranes | IC50 | 0.36 µM | CC(=O)N1C[C@H](CCN2CCC(c3c[nH]c4cc(Cl)ccc34)CC2)c2ccccc21 |
| cell-free assay | radioligand | – | Ki | > 10 µM | CCCCN1CCC(COC(=O)c2ccc(N)c(OCF)c2)CC1 |
| ligand displacement | radioligand | cell membranes | Ki | 34 µM | CCC(C)C(=O)[C@]12C(=O)[C@](CC=C(C)C)(C[C@H](CC=C(C)C)[C@@]1(C)CCC=C(C)C)C(=O)C(CC=C(C)C)=C2O (stereo partly shown) |
